High-throughput results from PubChem BioAssay.
In the library only some 3% were active in any assay of this set; here they are far more common.
SR-BI DiI-HDL act: activators of SR-BI mediated DiI-HDL uptake, primary screen, ldlA[mSR-BI] CHO cells, DiI fluorescence; 3 h; 100 = double the neutral-control signal; activation, % at 12.5 µM; 0.096% of 320,000 active;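 active = mean replicate activation of at least 60% and every replicate at or above 60%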;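 also: 0% = median plate neutral-control signal and 100% = twice that signal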
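system = CHO ldlA[mSR-BI] cells, LDL receptor-null, SR-BI overexpressing | medium = Ham's F12 with 0.5% BSA, HEPES 25 mM, pH 7.4 | probe or stimulus = DiI-HDL 10 µg/mL | compound dosing = single-point compound dose | incubation = compound exposure 3 h, 37 °C | technique = DiI fluorescence, bottom read | read-out = cell-associated DiI fluorescence as measure of HDL uptake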
SR-BI DiI inh: inhibitors of SR-BI mediated HDL lipid uptake, primary screen, ldlA[mSR-BI] cells, fluorescence, single point | inhibition, % at 12.5 µM | 0.96% of 320,000 active | ldlA[mSR-BI] CHO cells, DiI-HDL uptake fluorescence, 3 h | Scavenger receptor class B member 1 (Mus musculus), Q61009 | AID 488896, 2010;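 active = mean replicate inhibition of at least 70% and a set share of replicates each scoring 70 or more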;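 also: 0% = median of neutral control wells and 100% = median of positive control wells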
FID counter: compounds displacing fluorescent DNA intercalator, primary screen, artefact control for HCV NS3 helicase inhibitor project, biochemical, FID fluorescence. DNA fluorescent intercalator displacement. inhibition, % at 7.9 µM. 0.17% of 290,000 active. AID 1845, 2009; in the data active = inhibition above about 37%;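 also: 0% = vehicle and 100% = reference compound; higher means more ethidium bromide displaced from hairpin DNA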
Kir21 block: inhibitors of mouse Kir2.1 inward-rectifier potassium channel; HEK293-Kir2.1, FluxOR thallium flux fluorescence; active compounds read low; 0.85% of 310,000 active; Inward rectifier potassium channel 2 (Mus musculus), P35561; B-score at 10 µM; AID 1672, 2009;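 active = fluorescence ratio B-score at or below minus 3 SD of library scores, with starting-brightness B-score within 2 SD, cut at about -4.2 in these data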;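 also: channel flux triggered by added potassium and thallium sulfate stimulus; B-score of peak minus minimum fluorescence over baseline after thallium stimulus; more negative B-score means stronger Kir2.1 block with less thallium influx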
ANO1 activ: TMEM16A chloride channel activators or potentiators, primary screen, cell-based, HTS; Anoctamin-1 (Mus musculus), Q8BHY3; HEK293 TMEM16A/YFP-H148Q/I152L, iodide quench fluorescence; active compounds read low; B-score at 10 µM; 0.3% of 340,000 active;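 active = fluorescence-ratio B-score plate-corrected deviation score at least 3 library SD below zero, with starting fluorescence score within 5 deviations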;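 also: channel opened by trigger with iodide after compound preincubation; score built on the fluorescence ratio of max minus min over baseline; more negative score means more quench and so TMEM16A activation or potentiation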
ANO1 block: TMEM16A chloride channel inhibitors, primary screen, cell-based, HTS. normalized B-score (activity score, 25-100; higher = stronger inhibition) at 10 µM. 1.2% of 310,000 active. HEK293 TMEM16A/YFP iodide influx fluorescence, ionomycin. Anoctamin-1 (Mus musculus), Q8BHY3;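 active = ratio plate-corrected score three or more library SD toward inhibition, starting fluorescence score within five deviations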;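 also: score derived from kinetic fluorescence span divided by baseline fluorescence per well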
TMEM16A reconf: TMEM16A chloride channel inhibitors, confirmation, cell-based, re-confirmation; 39% of 2,300 active; shares compounds with ANO1 block; inhibition, % at 10 µM; HEK293 TMEM16A/YFP-H148Q, iodide quench fluorescence; ionomycin added to raise cell calcium; AID 652189, 2013;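 active = mean duplicate percent inhibition, scaled so buffer wells are 0 and the reference blocker 100, over three buffer SD above buffer mean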
HEK293 Ca mobil: calcium mobilization in TMEM16A/YFP HEK293 cells, confirmation, counter-screen for TMEM16A inhibitor project; shares compounds with ANO1 block; Fluo4 calcium mobilization; calcium response (% of ionomycin), % at 10 µM; 2% of 2,300 active; AID 652231, 2013;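 active = duplicate-averaged calcium signal over 20% of the ionomycin maximum, relative to buffer baseline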;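 also: each well's signal is peak minus trough fluorescence divided by its pre-addition baseline; 0% = buffer wells and 100% = ionomycin wells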
Parental YFP cnt: iodide YFP quench changes in parental YFP-HEK293, counter-screen for TMEM16A inhibitor project, cell-based | shares compounds with ANO1 block | ionomycin | YFP ratio F(max-min)/F0 at 10 µM | 2,300 tested, under 10 active;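 active = yellow fluorescent protein signal ratio exceeding the buffer control mean by over 5 SD of those controls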;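 also: ratio is mean of duplicate wells from kinetic YFP trace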
ClC-1 rat inh: ClC-1 chloride channel inhibition, selectivity assay for TMEM16A inhibitor project, cell-based, voltage-dependent ClC-1 | shares compounds with ANO1 block | CHO ClC-1-YFP, iodide influx fluorescence quench; iodide control reads 0, buffer control 100 | ratio percent, % at 10 µM | 2,300 tested, under 10 active;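 active = duplicate-mean ratio percent above the mean of iodide-only control wells, which defines zero, plus 5 of their SD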;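 also: higher percent means stronger block of ClC-1 iodide influx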
Target sequence (P35524 whole entry, looked up): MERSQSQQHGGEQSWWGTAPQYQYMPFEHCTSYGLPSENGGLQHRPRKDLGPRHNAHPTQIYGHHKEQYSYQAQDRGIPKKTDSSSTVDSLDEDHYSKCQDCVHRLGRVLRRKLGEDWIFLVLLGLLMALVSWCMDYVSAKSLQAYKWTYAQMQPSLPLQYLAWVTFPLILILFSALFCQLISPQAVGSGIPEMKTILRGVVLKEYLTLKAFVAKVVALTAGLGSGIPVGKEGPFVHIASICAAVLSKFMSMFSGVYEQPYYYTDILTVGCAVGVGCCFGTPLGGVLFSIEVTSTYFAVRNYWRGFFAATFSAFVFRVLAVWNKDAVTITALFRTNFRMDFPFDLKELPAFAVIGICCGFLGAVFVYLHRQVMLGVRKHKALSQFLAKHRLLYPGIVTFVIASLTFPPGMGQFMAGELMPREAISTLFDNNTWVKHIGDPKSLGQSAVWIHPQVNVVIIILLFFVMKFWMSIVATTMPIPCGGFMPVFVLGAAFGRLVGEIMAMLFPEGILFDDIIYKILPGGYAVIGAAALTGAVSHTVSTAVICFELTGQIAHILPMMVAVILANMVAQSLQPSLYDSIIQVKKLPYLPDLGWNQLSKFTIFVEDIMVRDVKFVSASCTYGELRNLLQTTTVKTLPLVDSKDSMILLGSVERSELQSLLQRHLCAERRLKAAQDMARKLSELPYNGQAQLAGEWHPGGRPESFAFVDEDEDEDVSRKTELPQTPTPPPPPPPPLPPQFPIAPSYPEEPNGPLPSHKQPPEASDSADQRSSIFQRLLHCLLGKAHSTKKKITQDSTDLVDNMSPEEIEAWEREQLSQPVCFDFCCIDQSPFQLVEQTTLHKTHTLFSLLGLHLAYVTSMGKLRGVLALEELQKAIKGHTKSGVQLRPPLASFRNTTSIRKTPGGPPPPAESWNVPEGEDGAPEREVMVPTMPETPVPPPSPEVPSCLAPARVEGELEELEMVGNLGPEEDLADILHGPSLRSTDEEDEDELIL
Starred values were filed as active, the others as inactive; i = inactive; / = no result shown.

SMILES	SR-BI DiI-HDL act	SR-BI DiI inh	FID counter	Kir21 block	ANO1 activ	ANO1 block	TMEM16A reconf	HEK293 Ca mobil	Parental YFP cnt	ClC-1 rat inh
O=C1CC(C(=O)Nc2ccccc2)N=C(N2CCCCC2)N1 (stereo unspecified)	10.8	-10.8	-3.0	0.69	i	i	i	i	-1.08	-5.0
CC(=O)N/C(=C\c1ccccc1)C(=O)OCC(=O)Nc1cc(S(=O)(=O)N(C)C)ccc1Cl	16.7	-16.7	/	/	i	/	/	/	/	/
CCOC(=O)Cn1c(CN(C)Cc2ccccc2)nc2c1c(=O)n(C)c(=O)n2C	/	-21.3	-24.1	-1.19	i	100*	i	i	-1.17	-11.0
O=C(CCc1ccc(O)cc1)c1c(O)cc(O)cc1O	11.9	-11.9	/	0	i	25*	18.0%*	i	-1.01	-17.0
Cc1ccc(NC(=O)c2ccccc2NS(=O)(=O)c2ccc(F)cc2)cc1S(=O)(=O)N1CCCCC1	-15.8	15.8	-11.4	1.08	i	25*	45.0%*	i	-0.902	-15.5
CN(C)c1ccnc(SCc2ccccc2Cl)c1C#N	-5.7	5.7	-1.9	-1.47	i	25*	i	i	-0.838	-8.0
CN(C(=O)c1ccc(NC(=O)Cc2cccc(NC(=O)C3CCCN(C(=O)C4CCC4)C3)c2)cc1)C1CCCC1 (stereo unspecified)	-24.2	24.2	/	/	i	/	/	/	/	/
O=C(N/N=C/c1cc(Br)c(O)c(Br)c1O)c1cccnc1	3.1	-3.1	-5.3	0.08	i	i	/	/	/	/
CCOc1cc(Br)c(CN2C(=O)NC3(CCCCCC3)C2=O)cc1OCC	-6.3	6.3	-27.8	0.87	i	i	/	/	/	/
N#Cc1c(NC(=O)Cn2c(=O)oc3ccccc32)oc(-c2ccccc2)c1-c1ccccc1	-10.1	10.1	-9.9	-0.56	i	25*	28.5%*	i	-0.939	-12.5
Oc1ccccc1-c1cc(C(F)(F)C(F)F)[nH]n1	21.6	-21.6	2.1	-1.3	i	100*	i	i	-0.825	-13.0
COc1cccc(-c2cc(C(=O)Nc3cc(C)on3)no2)c1	-24.2	24.2	-1.5	0.6	i	i	i	i	-1.05	-7.0
COc1ccccc1C(=O)Nc1ccc2c(c1)C(=O)NC2=O	-25.1	25.1	-5.8	0.15	i	i	/	/	/	/
Cc1ccc(NC(=O)c2ccc(Cl)c(S(=O)(=O)N3CCCC3)c2)nc1	1.4	-1.4	/	-0.78	i	i	/	/	/	/
Cc1cc(Cn2nnc3ccccc32)c(O)c(C(C)(C)C)c1	-23.8	23.8	/	-0.98	i	i	/	/	/	/
COc1ccc(CCN(C)C(=O)Cc2ccc(-c3ccccc3)cc2)cc1OC	-21.8	21.8	-50.7	-4	i	25*	i	i	-1.21	-18.0
Cc1nc(NS(=O)(=O)c2ccc(Cl)s2)c2c3c(sc2n1)CCCC3	/	/	-31.7	0.23	i	25*	17.0%*	i	-0.912	-26.0
Cc1ccc(NC(=O)CSc2nc3ccccc3c3nc(CCc4c(C)n[nH]c4C)nn23)cc1F	-11.7	11.7	-7.4	0.01	i	25*	29.0%*	i	-0.994	-15.0
CC(C)(C)CC(=O)N1CCN(c2ccc(S(=O)(=O)N3CCOCC3)cc2[N+](=O)[O-])CC1	-0.5	0.5	/	/	i	/	/	/	/	/
Cc1c(C(=O)N/N=C/c2c(O)ccc3ccccc23)nnn1-c1nonc1N	-10.2	10.2	1.9	-1.75	i	i	/	/	/	/
COc1ccc(Cl)cc1C(=O)CSc1nnnn1C1CCCCC1	-28.4	28.4	-3.2	1.59	i	100*	i	i	-1.1	-9.0
COc1ccc(Cn2nnnc2C(c2cccs2)N2CCSCC2)cc1 (stereo unspecified)	-6.2	6.2	-21.9	0.02	i	i	/	/	/	/
CCN(CC)S(=O)(=O)c1ccc(Oc2ccccc2OC)cc1	-59.7	59.8	-27.6	0.09	i	i	/	/	/	/
CC(=O)c1ccc(OCCCC(=O)NNC(=O)c2ccccn2)cc1	16.3	-16.3	/	/	i	/	/	/	/	/
COc1ccc(N2CCN(C(=O)CSc3nnc4nc(C)cc(C)n34)CC2)cc1	-5.6	5.6	-16.3	0.79	i	25*	i	i	-1.25	-10.0
SMILES	SR-BI DiI-HDL act	SR-BI DiI inh	FID counter	Kir21 block	ANO1 activ	ANO1 block	TMEM16A reconf	HEK293 Ca mobil	Parental YFP cnt	ClC-1 rat inh
C=CCN(C(=O)c1cccc(S(=O)(=O)N2CCN(C)CC2)c1)c1nc(-c2ccccc2)cs1	-2.5	2.5	11.9	-0.89	i	100*	20.5%*	i	-1.02	-7.0
Cc1nc(C(F)(F)F)c(C(=O)NC(=O)Nc2ccc(OC(F)(F)F)cc2)s1	12.4	-12.4	3.4	1.31	i	100*	i	i	-1.06	3.5
CCc1nnc(NC(=O)CSCc2cc(=O)n3nc(C)sc3n2)s1	9.7	-9.7	-4.4	1.82	i	i	/	/	/	/
COc1ccc(N2Nc3n[nH]c(N)c3N2)cc1	-3.7	3.7	2.1	0.24	i	i	i	i	-1.07	-4.5
Cc1onc(-c2c(F)cccc2Cl)c1C(=O)Nc1nc2c(s1)CCCC2	-41.5	41.5	-17.9	-1.65	i	100*	i	i	-1.02	-9.0
Cc1c(-c2ccccc2)nc2ccccc2c1C(=O)NCc1cccs1	-8.3	8.3	-8.5	0.46	i	i	/	/	/	/
CC(C)(C)c1ccc(Oc2ccc(NC(=O)c3ccco3)cn2)cc1	2.0	-2.0	-9.8	0.96	i	100*	20.0%*	i	-1.11	-11.5
CCCCCCCOC1(c2ccccc2)OC(=O)c2ccccc21 (stereo unspecified)	-6.2	6.2	-0.8	-0.25	i	i	/	/	/	/
CC(=O)Nc1cccc(Nc2nc(-c3ccccc3)nc3ccccc23)c1	-57.4	57.4	-8.6	2.17	i	i	/	/	/	/
